Reference: ChEMBL document CHEMBL5390247, “Aryl azoles based scaffolds for disrupting tumor microenvironment” (Bioorg Med Chem, 2023)
The source made the active and inactive calls. No cut-off for these calls is given here.

Experiments:
[1] = test system: HT-29; assay: Immunomodulatory activity in human HT-29 cells co-cultured with interferon gamma-stimulated THP-1 cells assessed as relative PD-L1 protein expression in membrane at 100 uM incubated for 48 hrs by flow cytometry analysis relative to control; type: functional
[2] = test system: HT-29; assay: Antiproliferative activity against human HT-29 cells assessed as relative VEGFR-2 protein expression in whole cell at 100 uM incubated for 48 hrs by flow cytometry analysis relative to control; type: functional
[3] = test system: HT-29; assay: Antiproliferative activity against human HT-29 cells assessed as relative VEGFR-2 protein expression in membrane at 100 uM incubated for 48 hrs by flow cytometry analysis relative to control; type: functional
[4] = Cytotoxicity against HEK293 cells assessed as reduction in cell viability incubated for 48 hrs by MTT assay; type: toxicity, cell-based; conditions: human
In short: (§1)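 MTT dye-reduction assay. Cells at 5 × 10^3/well in DMEM with 10% FBS, treated with serial dilutions of compound (DMSO stocks) for 2 days at 37 °C, 5% CO2. MTT added for a further 3 h, formazan dissolved in DMSO, absorbance read at 550 nm. Viability expressed as % of untreated cells; IC50 determined graphically from three independent experiments.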

[5] = test system: HT-29; assay: Antiproliferative activity against human HT-29 cells assessed as relative PD-L1 protein expression in whole cell at 100 uM incubated for 48 hrs by flow cytometry analysis relative to control; type: functional
[6] = test system: HT-29; assay: Antiproliferative activity against human HT-29 cells assessed as reduction in cell viability incubated for 48 hrs by MTT assay; type: functional, cell-based; conditions: HT-29, 48 h; in short: as §1
[7] = test system: A549; assay: Antiproliferative activity against human A549 cells assessed as reduction in cell viability incubated for 48 hrs by MTT assay; type: functional, cell-based; conditions: A549, 48 h; in short: as §1
[8] = Toxicity against interferon gamma-stimulated human THP-1 monocyte cells co-cultured with human HT-29 cells assessed as reduction in cell viability at 100 uM incubated for 48 hrs by flow cytometry analysis; type: cell-based; conditions: thp-1, 48 h
In short: (§2)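 HT-29 cells at 10^5/well seeded and grown 24 h. Medium then replaced with medium containing IFN-γ (10 ng/ml), 5 × 10^5 THP-1 cells/well and compound at 100 µM; DMSO used as control. After 48 h, THP-1 cells collected from supernatant and cancer cells by trypsinisation. Both fixed in 4% paraformaldehyde and counted by flow cytometry relative to control.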

[9] = test system: MCF7; assay: Antiproliferative activity against human MCF7 cells assessed as reduction in cell viability incubated for 48 hrs by MTT assay; type: functional, cell-based; conditions: MCF7, 48 h; in short: as §1
[10] = test system: HT-29; assay: Antiproliferative activity against human HT-29 cells assessed as relative PD-L1 protein expression in membrane at 100 uM incubated for 48 hrs by flow cytometry analysis relative to control; type: functional
[11] = test system: HT-29; assay: Immunomodulatory activity in human HT-29 cells co-cultured with interferon gamma-stimulated THP-1 cells assessed as cell viability at 100 uM incubated for 48 hrs by flow cytometry analysis relative to control; type: functional; conditions: read-out: Activity; in short: as §2
[12] = test system: HT-29; assay: Antiproliferative activity against human HT-29 cells assessed as relative c-Myc protein expression at 100 uM incubated for 48 hrs by flow cytometry analysis relative to control; type: functional
[13] = test system: HT-29; assay: Immunomodulatory activity in human HT-29 cells co-cultured with interferon gamma-stimulated THP-1 cells assessed as relative CD-47 protein expression in membrane at 100 uM incubated for 48 hrs by flow cytometry analysis relative to control; type: functional
[14] = test system: HT-29; assay: Immunomodulatory activity in human HT-29 cells co-cultured with interferon gamma-stimulated THP-1 cells assessed as inhibition of cell growth at 100 uM incubated for 48 hrs by flow cytometry analysis relative to control; type: functional; in short: as §2
[15] = test system: HT-29; assay: Immunomodulatory activity in human HT-29 cells co-cultured with interferon gamma-stimulated THP-1 cells assessed as inhibition of CD-47 protein expression at 100 uM incubated for 48 hrs by flow cytometry analysis relative to control; type: functional
[16] = test system: HT-29; assay: Immunomodulatory activity in human HT-29 cells co-cultured with interferon gamma-stimulated THP-1 cells assessed as induction of morphological changes by measuring cell shrinkage at 100 uM incubated for 48 hrs; type: functional, cell-based
In short: (§3)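 HT-29 cells co-cultured with IFN-γ-stimulated THP-1 cells and treated 48 h with compounds at 100 µM, with DMSO as control. Cell shrinkage and rounded morphology assessed by microscopy images.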

[17] = test system: HT-29; assay: Immunomodulatory activity in human HT-29 cells co-cultured with interferon gamma-stimulated THP-1 cells assessed as induction of morphological changes by measuring rounded cell morphology at 100 uM incubated for 48 hrs; type: functional, cell-based; in short: as §3
[18] = test system: HT-29; assay: Immunomodulatory activity in human HT-29 cells co-cultured with interferon gamma-stimulated THP-1 cells assessed as reduction in number of cells at 100 uM incubated for 48 hrs; type: functional, cell-based; in short: as §2
[19] = test system: HEK293; assay: Anti-vasculogenic activity against HEK293 cells assessed as disruption of tube-like structures at <75 uM incubated for 24 hrs by Matrigel based imaging analysis; type: functional, cell-based; conditions: Homo sapiens
In short: (§4)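 HEK-293 cells seeded at 5 × 10^4 cells/well on Matrigel (pre-incubated with medium 24 h at 37 °C), grown 24 h at 37 °C until tube-like structures form; compounds then added in medium and incubated a further 24 h at 37 °C. Disruption of preformed tube-like structures assessed by imaging.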

[20] = test system: HMEC-1; assay: Antiangiogenic activity in HMEC-1 cells assessed as inhibition of endothelial microtubes formation at <75 uM incubated for 24 hrs by matrigel based imaging analysis; type: functional, cell-based; conditions: Homo sapiens
In short: (§5)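 HMEC-1 cells at 2 × 10^4 cells/well seeded on Matrigel (10 mg/mL, gelled 30 min at 37 °C) in EGM-2MV medium with SingleQuots, allowed to attach 30 min at 37 °C. Compounds then added in medium; after 24 h at 37 °C, microtube formation/destruction evaluated from pictures.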

[21] = test system: HT-29; assay: Immunomodulatory activity in human HT-29 cells co-cultured with interferon gamma-stimulated THP-1 cells assessed as relative IL-6 level at 100 uM incubated for 48 hrs by ELISA analysis relative to control; type: functional
In short: (§6)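 HT-29 cells co-cultured with IFN-γ (10 ng/ml)-stimulated THP-1 cells and treated 48 h with compound at 100 µM. Culture media collected and IL-6 measured by human IL-6 ELISA, in pg/mL and as % of control. Mean of three experiments.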

[22] = test system: HT-29; assay: Immunomodulatory activity in human HT-29 cells co-cultured with interferon gamma-stimulated THP-1 cells assessed as reduction in IL-6 level at 100 uM incubated for 48 hrs by ELISA analysis relative to control; type: functional; parameters: scale not given: the % may be the effect or the level left; in short: as §6
[23] = test system: HEK293; assay: Anti-vasculogenic activity against HEK293 cells assessed as disruption of tube-like structures at 100 uM incubated for 24 hrs by Matrigel based imaging analysis; type: functional, cell-based; conditions: Homo sapiens; in short: as §4
[24] = test system: HMEC-1; assay: Antiangiogenic activity in HMEC-1 cells assessed as inhibition of endothelial microtubes formation at 100 uM incubated for 24 hrs by matrigel based imaging analysis; type: functional, cell-based; conditions: Homo sapiens; in short: as §5
[25] = test system: HT-29; assay: Immunomodulatory activity in human HT-29 cells co-cultured with interferon gamma-stimulated THP-1 cells assessed as IL-6 level at 100 uM incubated for 48 hrs by ELISA analysis (reference value: 192 +/- 16 pg/ml); type: functional; in short: as §6
[26] = test system: HT-29; assay: Antiproliferative activity against human HT-29 cells assessed as reduction in IL-6 secretion at 100 uM incubated for 48 hrs by ELISA assay; type: functional, cell-based
In short: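 HT-29 monocultures at 10^5 cells/well treated 48 h with compound at 100 µM in 500 µL growth medium. Media collected and secreted IL-6 measured with a human IL-6 ELISA kit.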

Compound | Activity [1] | Activity [2] | Activity [3] | IC50 at 48 h [4] | Activity [5] | IC50 [6] | IC50 [7] | Activity [8] | IC50 [9] | Activity [10] | viability at 100 µM [11] | Activity [12] | Activity [13] | inhibition at 100 µM [14] | Activity [19] | Activity [20] | Activity [21] | Activity [23] | Activity [24] | Activity [25] | also measured
O=[N+]([O-])c1cccc(-c2nnn(Cc3ccc(Br)cc3)n2)c1 | 93% | 71% | 96% | > 100 µM | 93% | > 100 µM | 39 µM | Non-Toxic | > 100 µM | >100% | 52% | 72% | 87% |  |  |  |  |  |  |  | 
Cc1cccc(Cn2nnc(-c3cccc(N)c3)n2)c1 | 99% | >100% | >100% |  | 81% |  |  | Non-Toxic |  | >100% | 15% | >100% | 69% | > 70% |  |  |  |  |  |  | inhibition at 100 µM [15]: > 30%
O=[N+]([O-])c1cccc(-c2nnn(Cc3ccc(Cl)cc3)n2)c1 | 93% | 45% | 95% | > 100 µM | 87% | > 100 µM | > 100 µM | Non-Toxic | 84 µM | 93% | 93% | 90% | 88% |  |  |  |  |  |  |  | 
COc1ccc(Cn2nnc(-c3cccc(N)c3)n2)cc1 | 100% | 75% | >100% |  | 99% |  |  | Non-Toxic |  | >100% | 45% | 75% | 58% |  |  |  |  |  |  |  | Activity [16]: Active; Activity [17]: Active; Activity [18]: Active; inhibition at 100 µM [15]: > 30%
Cc1ccc(Cn2nnc(-c3cccc(N)c3)n2)cc1 | 90% |  |  |  |  |  |  | Non-Toxic |  |  | 28% |  | 67% | > 70% |  |  |  |  |  |  | inhibition at 100 µM [15]: > 30%
Nc1cccc(-c2nnn(Cc3ccc(Cl)cc3)n2)c1 | 114% | 96% | >100% | 91 µM | 99% | 72 µM | > 100 µM | Non-Toxic | > 100 µM | >100% | 22% | 80% | 93% | > 70% | inactive | inactive | 6% | Active | Active | 11 pg/mL | Activity [22]: 94%; Activity [26]: inactive
O=[N+]([O-])c1cccc(-c2nnn(Cc3ccccc3Cl)n2)c1 | 108% | 53% | 97% | > 100 µM | 89% | 81 µM | > 100 µM | Non-Toxic | > 100 µM | 98% | 44% | 86% | 87% |  |  |  |  |  |  |  | 
Nc1cccc(-c2cn(Cc3ccc(Br)cc3)nn2)c1 | 154% |  |  |  |  |  |  | Non-Toxic |  |  | 8% |  | 92% | > 90% | inactive | inactive | 95% | Active | Active | 183 pg/mL | Activity [16]: Active; Activity [17]: Active; Activity [18]: Active; Activity [26]: inactive
Nc1cccc(-c2nnn(Cc3cccc(Cl)c3)n2)c1 | 94% | 99% | 97% | > 100 µM | 97% | 81 µM | > 100 µM | Non-Toxic | 88 µM | >100% | 48% | 76% | 95% |  | inactive | inactive | 3% | Active | Active | 6 pg/mL | Activity [22]: >95%; Activity [26]: inactive
Nc1cccc(-c2nnn(Cc3ccccc3Cl)n2)c1 | 93% | 92% | 96% |  | >100% |  |  | Non-Toxic |  | 95% | 61% | >100% | 86% |  | inactive | inactive | 3% | Active | Active | 6 pg/mL | Activity [22]: >95%; Activity [26]: inactive
Nc1cccc(-c2cn(Cc3ccc(Cl)cc3)nn2)c1 | 140% |  |  |  |  |  |  | Non-Toxic |  |  | 5% |  | 91% | > 90% | inactive | inactive | 98% | Active | Active | 189 pg/mL | Activity [16]: Active; Activity [17]: Active; Activity [18]: Active; Activity [26]: inactive
